From ChEMBL document CHEMBL1255233, “The P-113 fragment of histatin 5 requires a specific peptide sequence for intracellular translocation in Candida albicans, which is independent of cell wall binding” (Antimicrob Agents Chemother, 2008)
The source made the active and inactive calls. No cut-off for these calls is given here.

Experiments:
[1] = Drug uptake in Candida albicans CAF4-2 having ssa2delta mutation cytoplasmic extract assessed per 10^7 cells at 31.5 uM upto 30 mins by SDS-PAGE in presence of 10 mM NaPB; assay type: ADME, Cytoplasm; settings: 0.5 h
Method in brief: (§1)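 Cells in 10 mM NaPB with biotin-labeled peptide (31.5–32 µM) at 37°C for 5–90 min. After β-ME cell-wall extraction, cells bead-lysed at 4°C in NaPB with protease inhibitors; cytosol from 13,000 rpm spin. Cytosolic protein (10 µg/lane) on Tricine SDS-PAGE, streptavidin-HRP blot, quantitated against peptide standards.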

[2] = Drug uptake in Candida albicans CAF4-2 cytoplasm at 31.5 uM within 5 mins by SDS-PAGE in presence of 10 mM NaPB; assay type: ADME; method in brief: as §1
Candida albicans [3] = test: Drug uptake in Candida albicans CAF4-2 assessed as reduction of free drug in cell supernatant at 31.5 uM after 15 mins by slot blot assay; assay type: ADME, organism-based; settings: in vivo, 0.25 h
Method in brief: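 Early-log cells (1 x 10^8) were washed and suspended in 10 mM NaPB with biotin-labeled peptide (31.5 µM) for 5–90 min with shaking. After centrifugation at 4°C, supernatants were applied to PVDF by slot blot. The membrane was blocked in 3% milk/TBST, probed with streptavidin-HRP (1:1,000), and developed for remaining free peptide.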

[4] = Drug uptake in Candida albicans CAF4-2 cell wall extract at 31.5 uM within 5 mins by SDS-PAGE in presence of 10 mM NaPB; assay type: ADME, cell-based; settings: caf4-2, 5 min
Method in brief: (§2)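 Wild-type or ssa2 cells were incubated with biotin-labeled peptide (31.5 µM) in 10 mM NaPB at 37°C for 5–90 min. Cell wall was extracted with 1% β-ME in ammonium carbonate (pH 8.0), 30 min at 37°C. Cytosol was obtained by glass-bead lysis with protease inhibitors. Extracts (10 µg/lane) were run on 16% Tricine SDS-PAGE, blotted, and detected with streptavidin-HRP. Amounts were quantified against peptide standards (0.06125–0.5 µg) and expressed per 10^7 cells.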

[5] = Drug uptake in Candida albicans CAF4-2 cytoplasmic extract assessed per 10^7 cells at 31.5 uM within 15 mins by SDS-PAGE in presence of 10 mM NaPB; assay type: ADME, Cytoplasm; settings: 0.25 h; method in brief: as §2
[6] = Drug uptake in Candida albicans CAF4-2 cytoplasmic extract assessed per 10^7 cells at 31.5 uM after 90 mins by SDS-PAGE in presence of 10 mM NaPB; assay type: ADME, Cytoplasm; settings: 1.5 h; method in brief: as §2
[7] = Drug uptake in Candida albicans CAF4-2 beta-ME extracted cell wall protein assessed per 10^7 cells at 31.5 uM within 15 mins by SDS-PAGE in presence of 10 mM NaPB; assay type: ADME, cell-based; settings: 0.25 h
Method in brief: (§3)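 Early-log cells (1 x 10^8) washed and suspended in 10 mM NaPB with 31.5 µM biotin-labeled peptide at 37°C with shaking, sampled at timepoints to 90 min. Cell wall released with 1% β-ME in ammonium carbonate pH 8.0, 30 min, 37°C. Extract run on 16% Tricine SDS-PAGE (10 µg/lane), blotted, detected with streptavidin-HRP, quantitated against peptide standards.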

[8] = Drug uptake in Candida albicans CAF4-2 beta-ME extracted cell wall protein assessed per 10^7 cells at 31.5 uM within 5 mins by SDS-PAGE in presence of 10 mM NaPB; assay type: ADME, cell-based; method in brief: as §3
Candida albicans [9] = test: Drug uptake in Candida albicans CAF4-2 having ssa2delta mutation assessed as reduction of free drug in cell supernatant at 31.5 uM after 30 mins by slot blot assay; assay type: ADME, organism-based; settings: in vivo, 0.5 h
Method in brief: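 Supernatant depletion: wt and ssa2 cells (1 x 10^8 in 1 ml 10 mM NaPB) incubated with 31.5 µM biotin-labeled peptide for 5–90 min with shaking. Cells pelleted at 4°C; 50 µl of supernatant slot-blotted onto PVDF, blocked with milk, probed with streptavidin-HRP. Buffer-only cells used as control.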

Candida albicans [10] = test: Candidacidal activity against Candida albicans CAF4-2 having ssa2delta mutation after 3 hrs by radial diffusion assay; assay type: functional, organism-based
Method in brief: (§4)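 Radial diffusion: C. albicans cells incorporated into underlay gels; peptides loaded into wells punched in the gel and incubated overnight. Clear-zone diameters (no growth) converted to cell death and plotted against peptide concentration. Means and SD of three independent experiments.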

Candida albicans [11] = test: Candidacidal activity against wild type Candida albicans CAF4-2 assessed as cell death below 31.5 uM treated for 1 hr measured after 48 hrs by microdilution plate assay; assay type: functional, organism-based
Method in brief: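 Candidacidal microdilution assay: 1 x 10^6 cells exposed to peptide for 1 h, diluted to quench, plated on YNB agar. Loss of viability = [1 − (colonies treated/colonies control)] x 100. Means and SD from three independent experiments.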

Candida albicans [12] = test: Candidacidal activity against wild type Candida albicans CAF4-2 after 3 hrs by radial diffusion assay in presence of 100 mM NaPB; assay type: functional, organism-based
Method in brief: (§5)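 C. albicans cells grown in YNB were set into underlay gels. Peptides were loaded into punched wells and incubated overnight. Clear-zone diameters (10 units = 1 mm) were plotted against peptide concentration and converted to cell death. Incubation was in 10 mM or 100 mM NaPB. Means and SD from three independent experiments.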

Candida albicans [13] = test: Candidacidal activity against wild type Candida albicans CAF4-2 after 3 hrs by radial diffusion assay; assay type: functional, organism-based; method in brief: as §5
[14] = target: Heat shock protein SSA2 (Candida albicans (strain SC5314 / ATCC MYA-2876) (Yeast)) (UniProt P46587); test: Binding affinity to Candida albicans KRKNKKDISTNQR region of Ssa2 at 2 uM by chemiluminescence assay
Sequence of Heat shock protein SSA2 (Candida albicans (strain SC5314 / ATCC MYA-2876) (Yeast)) (P46587 whole entry, the tested form may be a part): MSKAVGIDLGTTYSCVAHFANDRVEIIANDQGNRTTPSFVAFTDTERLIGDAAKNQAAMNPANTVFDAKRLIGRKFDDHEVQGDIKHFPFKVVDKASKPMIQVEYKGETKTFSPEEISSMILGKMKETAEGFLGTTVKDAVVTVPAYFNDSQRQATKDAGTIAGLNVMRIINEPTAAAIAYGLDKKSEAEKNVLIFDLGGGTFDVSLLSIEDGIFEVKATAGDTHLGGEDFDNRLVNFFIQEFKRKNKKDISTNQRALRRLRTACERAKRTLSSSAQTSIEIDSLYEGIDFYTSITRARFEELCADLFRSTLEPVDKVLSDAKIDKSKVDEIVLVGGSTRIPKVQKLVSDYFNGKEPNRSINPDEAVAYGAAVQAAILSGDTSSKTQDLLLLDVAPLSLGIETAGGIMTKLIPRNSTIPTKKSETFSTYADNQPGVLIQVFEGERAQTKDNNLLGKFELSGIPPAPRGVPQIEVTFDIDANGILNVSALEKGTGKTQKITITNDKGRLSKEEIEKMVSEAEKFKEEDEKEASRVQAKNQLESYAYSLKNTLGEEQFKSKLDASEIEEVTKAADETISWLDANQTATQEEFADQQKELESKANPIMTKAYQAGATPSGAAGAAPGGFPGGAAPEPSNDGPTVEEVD
Method in brief: (§6)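 Overlapping Ssa2p peptides spotted on cellulose-β-alanine membranes; methanol rinse, TBS (pH 8.0) washes, 2 h blocking in albumin/biotin-free buffer at room temperature. Biotin-labeled peptide (2 µM) in blocking buffer, 3 h at room temperature, washed; streptavidin-HRP (1:20,000) 1 h; chemiluminescent detection and imaging. Repeatability confirmed by reprobing after regeneration (30 min, 50°C).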

Candida albicans [15] = test: Candidacidal activity against Candida albicans CAF4-2 having ssa2delta mutation assessed as cell death at 31.5 uM treated for 1 hr measured after 48 hrs by microdilution plate assay; assay type: functional
Candida albicans [16] = test: Candidacidal activity against Candida albicans CAF4-2 having ssa2delta mutation assessed as cell death below 31.5 uM treated for 1 hr measured after 48 hrs by microdilution plate assay; assay type: functional, organism-based
Candida albicans [17] = test: Candidacidal activity against wild type Candida albicans CAF4-2 assessed as cell death at 31.5 uM treated for 1 hr measured after 48 hrs by microdilution plate assay; assay type: functional
Candida albicans [18] = test: Candidacidal activity against wild type Candida albicans CAF4-2 after 3 hrs by radial diffusion assay in presence of 10 mM NaPB; assay type: functional, organism-based; method in brief: as §5
Candida albicans [19] = test: Candidacidal activity against Candida albicans CAF4-2 having ssa1delta mutation assessed as cell death at 31.5 uM treated for 1 hr measured after 48 hrs by microdilution plate assay; assay type: functional
Candida albicans [20] = test: Candidacidal activity against Candida albicans CAF4-2 having ssa1delta mutation assessed as cell death below 31.5 uM treated for 1 hr measured after 48 hrs by microdilution plate assay; assay type: functional, organism-based
Candida albicans [21] = test: Candidacidal activity against wild type Candida albicans CAF4-2 at >62 uM after 3 hrs by radial diffusion assay; assay type: functional, organism-based; method in brief: as §5
[22] = target: Heat shock protein SSA2 (Candida albicans (strain SC5314 / ATCC MYA-2876) (Yeast)) (UniProt P46587); test: Binding affinity to Candida albicans AKRLIGRKFDDHE region of Ssa2 at 2 uM by chemiluminescence assay; method in brief: as §6
Candida albicans [23] = test: Candidacidal activity against Candida albicans CAF4-2 having ssa1delta mutation after 3 hrs by radial diffusion assay; assay type: functional, organism-based; method in brief: as §4
Candida albicans [24] = test: Candidacidal activity against wild type Candida albicans CAF4-2 at >62 uM after 3 hrs by radial diffusion assay in presence of 100 mM NaPB; assay type: functional, organism-based; method in brief: as §5

H-AKRHHGYKRKFH-OH [listing 1 of 2 here]
Drug uptake [1]: < 0.2 µg | Drug uptake [2]: Active | Drug uptake (Candida albicans [3]): Active | Drug uptake [4]: Active | Drug uptake [5]: 0.26 µg | Drug uptake [6]: 0.2 µg | Drug uptake [7]: Active | Drug uptake [8]: 0.1 µg | Drug uptake (Candida albicans [9]): Active

H-AQRHHGYKRQFH-OH [listing 1 of 2 here]
Activity (Candida albicans [10]): inactive | Activity (Candida albicans [11]): inactive | Activity (Candida albicans [12]): inactive | Activity (Candida albicans [13]): inactive | Activity [14]: inactive | Activity (Candida albicans [15]): < 10% | Activity (Candida albicans [16]): inactive | Activity (Candida albicans [17]): < 10% | Activity (Candida albicans [18]): Active | Activity (Candida albicans [19]): < 10% | Activity (Candida albicans [20]): inactive | Activity (Candida albicans [21]): Active | Activity [22]: inactive | Activity (Candida albicans [23]): inactive | Activity (Candida albicans [24]): inactive

H-AQRHHGYKRQFH-OH [listing 2 of 2 here]
Drug uptake [7]: 0.2 µg | Drug uptake [8]: 0.15 µg

H-AKRHHGYKRKFH-OH [listing 2 of 2 here]
Activity (Candida albicans [10]): inactive | Activity (Candida albicans [12]): inactive | Activity (Candida albicans [13]): Active | Activity [14]: Active | Activity (Candida albicans [15]): 76% | Activity (Candida albicans [16]): inactive | Activity (Candida albicans [17]): 90% | Activity (Candida albicans [18]): Active | Activity (Candida albicans [19]): 90% | Activity (Candida albicans [20]): inactive | Activity [22]: Active | Activity (Candida albicans [23]): Active
